Source: ChEMBL document CHEMBL1155222, “Synthesis and anticancer activity of N-bis(trifluoromethyl)alkyl-N'-thiazolyl and N-bis(trifluoromethyl)alkyl-N'-benzothiazolyl ureas” (2009)

How the values were obtained:
Assay type in all cases: functional
[1] = test system: HL-60(TB); assay: Anticancer activity against human HL-60(TB) cells after 48 hrs by sulforhodamine B assay; conditions: HL-60, 48 h
Summary of the method: (§1)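 NCI 60-cell-line screen. Cells were grown in RPMI 1640 with 5% FBS and 2 mM L-glutamine, seeded at 5000–40,000 cells/well and preincubated 24 h at 37 °C, 5% CO2. Compounds in DMSO were diluted in medium with gentamicin and tested at five concentrations (10^-4 to 10^-8 M) for 48 h. Cells were then fixed with TCA, stained with SRB and read at 515 nm.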

[2] = test system: K562; assay: Anticancer activity against human K562 cells after 48 hrs by sulforhodamine B assay; conditions: K562, 48 h
Summary of the method: (§2)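 NCI 60-cell-line screen. Cells grown in RPMI 1640 with 5% FBS and 2 mM L-glutamine, plated at 5000–40,000 cells/well, and preincubated 24 h at 37 °C under 5% CO2. Compounds were taken from DMSO stocks and tested at five final concentrations, 10^-4 to 10^-8 M, for 48 h. Cells were TCA-fixed, stained with 0.4% SRB, and read at 515 nm. GI50, TGI and LC50 were derived as log molar values.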

[3] = test system: MOLT-4; assay: Anticancer activity against human MOLT4 cells after 48 hrs by sulforhodamine B assay; conditions: MOLT-4, 48 h; summary of the method: as §2
[4] = test system: NCI-H226; assay: Anticancer activity against human NCI-H226 cells after 48 hrs by sulforhodamine B assay; conditions: NCI-H226, 48 h; summary of the method: as §2
[5] = test system: NCI-H460; assay: Anticancer activity against human NCI-H460 cells after 48 hrs by sulforhodamine B assay; conditions: NCI-H460, 48 h; summary of the method: as §2
[6] = test system: NCI-H23; assay: Anticancer activity against human NCI-H23 cells after 48 hrs by sulforhodamine B assay; conditions: NCI-H23, 48 h; summary of the method: as §1
[7] = test system: SF-268; assay: Anticancer activity against human SF268 cells after 48 hrs by sulforhodamine B assay; conditions: SF-268, 48 h; summary of the method: as §2
[8] = test system: SNB-19; assay: Anticancer activity against human SNB19 cells after 48 hrs by sulforhodamine B assay; conditions: SNB-19, 48 h
Summary of the method: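 NCI 60-cell-line panel; cells grown in RPMI 1640 with 5% FBS and 2 mM L-glutamine, plated at 5000–40,000 cells/well and preincubated 24 h at 37 °C, 5% CO2. Compounds came from DMSO stocks diluted in medium with gentamicin and were tested at five final concentrations, 10^-4 to 10^-8 M, for 48 h. Cells were fixed with TCA, stained with SRB and read at 515 nm. GI50, TGI and LC50 were derived as log molar values.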

[9] = test system: Malme-3M; assay: Anticancer activity against human MALME-3M cells after 48 hrs by sulforhodamine B assay; summary of the method: as §2
[10] = test system: DU-145; assay: Anticancer activity against human DU145 cells after 48 hrs by sulforhodamine B assay; conditions: DU-145, 48 h; summary of the method: as §2
[11] = test system: MCF7; assay: Anticancer activity against human MCF7 cells after 48 hrs by sulforhodamine B assay; conditions: MCF7, 48 h; summary of the method: as §2
[12] = test system: MDA-MB-231; assay: Anticancer activity against human MDA-MB-231 cells after 48 hrs by sulforhodamine B assay; conditions: MDA-MB-231, 48 h; summary of the method: as §2
[13] = test system: MDA-MB-435; assay: Anticancer activity against human MDA-MB-435 cells after 48 hrs by sulforhodamine B assay; conditions: MDA-MB-435, 48 h; summary of the method: as §2
[14] = test system: BT-549; assay: Anticancer activity against human BT549 cells after 48 hrs by sulforhodamine B assay; conditions: BT-549, 48 h; summary of the method: as §2
[15] = test system: NCI-H460; assay: Anticancer activity against human NCI-H460 cells assessed as cell growth at 100 uM after 48 hrs by Alamar blue assay relative to control; conditions: NCI-H460, 48 h, read-out: Activity
Summary of the method: (§3)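 NCI one-dose pre-test on MCF7, NCI-H460 and SF-268. Cells were inoculated and preincubated, then exposed to a single 10^-4 M concentration for 48 h. End-point was alamar blue. Results are percent growth versus untreated control cells, with negative values indicating cell kill.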

[16] = test system: MCF7; assay: Anticancer activity against human MCF7 cells assessed as cell growth at 100 uM after 48 hrs by Alamar blue assay relative to control; conditions: MCF7, 48 h, read-out: Activity; summary of the method: as §3
[17] = test system: SF-268; assay: Anticancer activity against human SF268 cells assessed as cell growth at 100 uM after 48 hrs by Alamar blue assay relative to control; conditions: SF-268, 48 h, read-out: Activity; summary of the method: as §3
[18] = Anticancer activity against human RPMI8266 cells after 48 hrs by sulforhodamine B assay; summary of the method: as §2

| SMILES | GI50 [1] [µM] | GI50 [2] [µM] | GI50 [3] [µM] | GI50 [4] [µM] | GI50 [5] [µM] | GI50 [6] [µM] | GI50 [7] [µM] | GI50 [8] [µM] | GI50 [9] [µM] | GI50 [10] [µM] | GI50 [11] [µM] | GI50 [12] [µM] | GI50 [13] [µM] | GI50 [14] [µM] | growth at 100 µM [15] [%] | growth at 100 µM [16] [%] | growth at 100 µM [17] [%] | GI50 [18] [µM] |
| --- | --- | --- | --- | --- | --- | --- | --- | --- | --- | --- | --- | --- | --- | --- | --- | --- | --- | --- |
| O=c1[nH]cc(F)c(=O)[nH]1 [FLUOROURACIL] | 2.29 | 3.55 | 0.355 | 55 | 0.0562 | 0.331 | 1.58 | 3.8 | 0.0513 | 0.363 | 0.0794 | 6.61 | 0.0724 | 10.7 | – | – | – | – |
| O=C(Nc1nccs1)NC(C(F)(F)F)C(F)(F)F | 72.4 | 36.3 | 40.7 | 57.5 | 34.7 | – | 29.5 | 49 | 29.5 | 63.1 | 40.7 | 58.9 | 79.4 | 46.8 | 22 | 35 | 20 | – |
| CCC(NC(=O)Nc1nccs1)(C(F)(F)F)C(F)(F)F | – | 34.7 | 30.9 | 70.8 | 38.9 | – | 60.3 | > 100 | 58.9 | 69.2 | 42.7 | 85.1 | 61.7 | 40.7 | 6 | 20 | 40 | – |
| CNC(=O)Nc1ccccc1 | 100 | 100 | 100 | 100 | 100 | 100 | 100 | 100 | 100 | 100 | 100 | 100 | 100 | 100 | – | – | – | 100 |
| CCC(NC(=O)Nc1nc2ccccc2s1)(C(F)(F)F)C(F)(F)F | – | 23.4 | 29.5 | 15.8 | 21.4 | – | 17 | 20.9 | 15.5 | 18.6 | 15.8 | 16.2 | 20 | 18.2 | -93 | -79 | -94 | – |
| CC(NC(=O)Nc1nc2ccccc2s1)(C(F)(F)F)C(F)(F)F | 97.7 | 17 | 18.2 | 38.9 | 24.5 | – | 29.5 | 24.5 | 15.1 | 91.2 | 38 | 34.7 | 41.7 | > 100 | 43 | 62 | 28 | 38.9 |
| O=C(Nc1nc2ccccc2s1)NC(C(F)(F)F)C(F)(F)F | 26.3 | 25.1 | 29.5 | 25.7 | 22.4 | – | 29.5 | 35.5 | 20.4 | 30.2 | 28.2 | 22.4 | 31.6 | 28.2 | -74 | -10 | -39 | 33.9 |
